A short description of experiment [1]: The pKa value was measured at 31-P chemical shift changes due to protonation.
Experiment [2] can be described thus: The pKa value was measured at 17-O chemical shift changes due to protonation.
Experiment [3] can be described thus: The pKa value was measured at N15 chemical shift changes due to protonation. Summed up:
(§1)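 Chemical shift recorded at 4 °C across a pH series. Sample pH was read in an ice-water bath (0-4 °C) before and after each NMR run and the two readings averaged, with no correction for deuterium or temperature. The meter was calibrated at 20 °C. pKa came from fitting single- or double-ionization titration equations to shift versus pH, with error estimated at about 0.05 pH units.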

Experiment [4] in a line: The pKa value was measured at 15-N chemical shift changes due to protonation. Put shortly: as §1

From ChEMBL document CHEMBL1126903 come the findings set out here.

Take `CCOP(=O)(NP(=O)(OCC)OCC)OCC`: the figures for the pKa in experiment [1] and in experiment [2] were 3.8 and 4.2, respectively.
On to `N[C@@H](Cc1c[nH]cn1)C(=O)O`, for which the pKa in experiment [3] is 6.2.
Turning to `NP(=O)(O)O`, the pKa in experiment [1] was found to be 3; in experiment [4] it was 2.8.
Regarding `c1c[nH]cn1`, the pKa in experiment [3] is 7.
Take `NP(N)(=O)O`: the pKa in experiment [1] and in experiment [4] was 5.4 throughout.
For `Nc1ncnc2c1ncn2[C@@H]1O[C@H](COP(=O)(O)OP(=O)(O)OP(=O)(O)O)[C@@H](O)[C@H]1O`, the pKa in experiment [1] was determined as 6.6.
Turning to `O=P(O)(O)NP(=O)(O)O`, the results for the pKa in experiment [1] and in experiment [2] were 10.3 and 10.4, respectively.
